Results as given in ChEMBL document CHEMBL1828547, “Synthesis and antimalarial activity of 2-guanidino-4-oxoimidazoline derivatives” (J Med Chem, 2011).
Converted amounts (≈) assume the structure as drawn. The source made the active and inactive calls. No cut-off for these calls is given here.

What was measured:
[1] = Metabolic stability in human assessed as half life at 320 mg/kg, po by LC-MS/MS analysis; format: ADME, organism-based; design: dose 320 mg/kg, route oral
[2] = test system: Plasmodium falciparum; assay: Antimalarial activity against blood stage Plasmodium falciparum W2 assessed as [3H]-hypoxanthine uptake after 24 hrs by scintillation counting; format: functional, organism-based
[3] = test system: Plasmodium falciparum; assay: Antimalarial activity against blood stage Plasmodium falciparum D6 assessed as [3H]-hypoxanthine uptake after 24 hrs by scintillation counting; format: functional, organism-based
[4] = Metabolic stability in mouse assessed as half life at 320 mg/kg, po by LC-MS/MS analysis; format: ADME, organism-based; design: dose 320 mg/kg, route oral; conditions: in vivo
[5] = test system: Plasmodium falciparum; assay: Antimalarial activity against blood stage Plasmodium falciparum TM91C235 assessed as [3H]-hypoxanthine uptake after 24 hrs by scintillation counting; format: functional, organism-based
[6] = test system: Plasmodium berghei; assay: Antimalarial activity against Plasmodium berghei […] mouse model assessed as causal prophylactic activity at 320 mg/kg, po administered one day before infection, on day of infection and one day post infection; format: functional, organism-based; design: dose 320 mg/kg
In short: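 Sporozoite-inoculated P. berghei exoerythrocytic (EE) mouse model. Compound ground and suspended in hydroxyethylcellulose plus Tween 80 for oral dosing, given once daily for 3 consecutive days: day before, 4 h before, and day after sporozoite inoculation (days −1, 0, 1). Dose in (mg/kg)/day. Read-out is mice protected per group (causal prophylaxis) or delay in patency.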

[7] = Metabolic stability in mouse assessed as half life at 160 mg/kg, po by LC-MS/MS analysis; format: ADME, organism-based; design: dose 160 mg/kg, route oral
[8] = Metabolic stability in human assessed as half life at 160 mg/kg, po by LC-MS/MS analysis; format: ADME, organism-based; design: dose 160 mg/kg, route oral
[9] = test system: Plasmodium berghei; assay: Antimalarial activity against Plasmodium berghei […] mouse model assessed as causal prophylactic activity at 160 mg/kg, po administered one day before infection, on day of infection and one day post infection; format: functional, organism-based; design: dose 160 mg/kg
In short: (§1)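 Sporozoite-challenged exoerythrocytic mouse model using P. berghei. Compound ground and suspended in hydroxyethylcellulose with Tween 80 for oral dosing, given once daily for 3 consecutive days: day before, 4 h before, and day after sporozoite inoculation. Dose in (mg/kg)/day. Mice are scored for protection (causal prophylaxis) and for delay in patency.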

[10] = test system: Plasmodium berghei; assay: Antimalarial activity against Plasmodium berghei […] mouse model assessed as delay in patency time at 40 mg/kg, po administered one day before infection, on day of infection and one day post infection; format: functional; in short: as §1
[11] = test system: Plasmodium berghei; assay: Antimalarial activity against Plasmodium berghei […] mouse model assessed as delay in patency time at 160 mg/kg, po administered one day before infection, on day of infection and one day post infection; format: functional; in short: as §1
[12] = test system: Plasmodium cynomolgi; assay: Antimalarial activity against Plasmodium cynomolgi infected in rhesus monkey assessed as time delayed in relapse of patency at 10 mg/kg/day, po administered for 7 days; format: functional
In short: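 Rhesus monkeys that developed P. cynomolgi parasitemia in the prophylaxis test were used once parasitemia reached 5000 parasites/mm³. Oral chloroquine 10 (mg/kg)/day was given for 7 days, with test agent given alongside. Relapse was monitored. Monkeys with no relapse after 100 days were counted as radically cured. Relapsing controls were retreated with chloroquine and followed for a second relapse.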

[13] = test system: Plasmodium cynomolgi; assay: Antimalarial activity against Plasmodium cynomolgi infected in rhesus monkey assessed as delay in patency time at 50 mg/kg, po administered one day before infection, on day of infection followed by 1 day post infection; format: functional
In short: (§2)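 Rhesus monkeys challenged with P. cynomolgi sporozoites. Oral dosing on days −1, 0 and 1 in HECT or MC vehicle, with dose in (mg/kg)/day. Read-out is the first day of patency and the delay in patency relative to vehicle-treated controls.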

[14] = test system: Plasmodium berghei; assay: Antimalarial activity against Plasmodium berghei […] mouse model assessed as delay in patency time at 320 mg/kg, po administered one day before infection, on day of infection and one day post infection; format: functional; in short: as §1
[15] = test system: Plasmodium cynomolgi; assay: Antimalarial activity against Plasmodium cynomolgi infected in rhesus monkey assessed as delay in patency time at 1.78 mg/kg, po administered one day before infection, on day of infection followed by 1 day post infection; format: functional; in short: as §2

Row | half-life [1] | IC50 [2] | IC50 [3] | half-life [4] | IC50 [5] | half-life [7] | half-life [8] | Compound | Activity [6] | Activity [9] | Time [10] | Time [11] | Time [12] | Time [13] | Time [14] | Time [15]
1 |  | > 5 µg/mL | 2.9 µg/mL (≈ 6.56 µM) |  | > 5 µg/mL | < 10 min | < 10 min | CC(C)(C)OC(=O)/N=C(\NC1=NC(=O)CN1C(C)(C)C)Nc1ccc(Cl)c(Cl)c1 |  | Active |  |  |  |  |  | 
2 |  | 1.72 µg/mL (≈ 4.3 µM) | 1.26 µg/mL (≈ 3.15 µM) |  | 2.54 µg/mL (≈ 6.35 µM) | < 10 min | < 10 min | CN1CC(=O)N=C1N/C(=N\C(=O)OC(C)(C)C)Nc1ccc(Cl)c(Cl)c1 |  |  | 2 days | 1 days |  |  |  | 
3 |  | 2.57 µg/mL (≈ 8.56 µM) | 3.42 µg/mL (≈ 11.4 µM) |  | 3.31 µg/mL (≈ 11 µM) | > 60 min | > 60 min | CN1CC(=O)N=C1NC(=N)Nc1ccc(Cl)c(Cl)c1 |  | inactive |  |  |  |  |  | 
4 |  | 0.74 µg/mL (≈ 1.73 µM) | 1.6 µg/mL (≈ 3.74 µM) |  | > 5 µg/mL | 15.8 min | 12.8 min | CC(C)N1CC(=O)N=C1N/C(=N\C(=O)OC(C)(C)C)Nc1ccc(Cl)c(Cl)c1 |  | Active |  |  |  | 2 days |  | 
5 | 34.3 min | 2.8 µg/mL (≈ 7 µM) | 2.86 µg/mL (≈ 7.15 µM) | > 60 min |  |  |  | CCOC(=O)/N=C(\NC1=NC(=O)CN1C(C)C)Nc1ccc(Cl)c(Cl)c1 |  | inactive |  | 2 days |  |  | 2 days | 
6 | 14 min | 0.09 µg/mL (≈ 0.211 µM) | 0.06 µg/mL (≈ 0.141 µM) | 5 min | 0.16 µg/mL (≈ 0.375 µM) |  |  | CCC(CC)C(=O)/N=C(\NC1=NC(=O)CN1C(C)C)Nc1ccc(Cl)c(Cl)c1 |  | inactive |  | 2 days |  |  | 3 days | 

More lines, now with the values behind:

Row | Compound | half-life [1] | IC50 [2] | IC50 [3] | half-life [4] | IC50 [5] | half-life [7] | half-life [8] | Activity [6] | Activity [9] | Time [10] | Time [11] | Time [12] | Time [13] | Time [14] | Time [15]
7 | CC(C)NC(=N)NC1=NC(=O)CN1c1cccc(Cl)c1Cl | 53.7 min | 0.7 µg/mL (≈ 2.13 µM) | 1.1 µg/mL (≈ 3.35 µM) | 13.5 min | 2.19 µg/mL (≈ 6.67 µM) |  |  |  |  |  |  |  |  |  | 
8 | CCOC(=O)/N=C(/NC1=NC(=O)CN1c1ccc(Cl)c(Cl)c1)NC(C)C | > 60 min | 0.25 µg/mL (≈ 0.625 µM) | 0.15 µg/mL (≈ 0.375 µM) | > 60 min |  |  |  | inactive |  |  |  |  |  |  | 
9 | CCN(CC)CCCC(C)Nc1ccnc2cc(Cl)ccc12 (stereo not drawn) [CHLOROQUINE] |  |  |  |  |  |  |  |  |  |  |  | 11 days |  |  | 
10 | CC/N=C(\NC1=NC(=O)CN1c1ccc(Cl)c(Cl)c1)Nc1ccc(Cl)c(Cl)c1 | > 60 min | > 5 µg/mL | 2.6 µg/mL (≈ 5.66 µM) |  | > 5 µg/mL | > 60 min |  |  | inactive |  |  |  |  |  | 
11 | CC(C)N1CC(=O)N=C1NC(=N)Nc1ccc(Cl)c(Cl)c1 |  | 2.57 µg/mL (≈ 7.83 µM) | 3.42 µg/mL (≈ 10.4 µM) |  | 3.31 µg/mL (≈ 10.1 µM) | 40 min | > 60 min |  | inactive | 6 days |  |  |  |  | 
12 | CC(C)n1cc(OC(=O)C(C)(C)C)nc1N/C(=N\C(=O)C(C)(C)C)Nc1ccc(Cl)c(Cl)c1 |  | > 12 µg/mL | > 12 µg/mL |  | > 12 µg/mL | > 60 min | > 60 min |  | inactive |  |  |  |  |  | 
13 | CC(C)N1CC(=O)N=C1N/C(=N\C12CC3CC(CC(C3)C1)C2)Nc1ccc(Cl)c(Cl)c1 |  | 2.51 µg/mL (≈ 5.43 µM) | 1.55 µg/mL (≈ 3.35 µM) |  | 2.6 µg/mL (≈ 5.62 µM) | 22.3 min | 20.9 min |  | inactive |  |  |  |  |  | 
14 | COc1cc(NC(C)CCCN)c2ncccc2c1 (stereo not drawn) [PRIMAQUINE] |  |  |  |  |  |  |  |  |  |  |  |  |  |  | 5 days
